Reference: ChEMBL document CHEMBL4219232, “Discovery of novel serine palmitoyltransferase inhibitors as cancer therapeutic agents” (Bioorg Med Chem, 2018)
Values after ≈ are worked out from the molar mass of the structure shown. Blank lines part the entries; values can stand above or below the compound they belong to.

Assays:
[1] = tested on: HCC4006; assay: Growth inhibition of human HCC4006 cells assessed as inflection point after 5 days by cell-titer-glo luminescent cell viability assay; type: functional
Procedure, shortened: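 HCC4006 cells were grown in RPMI with 10% FBS and penicillin/streptomycin, seeded at 250 cells/well and cultured overnight. Cells were then exposed to compound for 5 days, and the medium was replaced with CellTiter-Glo reagent for a luminescence read. The IP is the concentration at the inflection point of the dose-response curve, n = 2.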

[2] = Clearance in human liver microsomes in presence of NADPH; type: ADME, microsome; conditions: read-out: CLH
Procedure, shortened: (§1)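 Metabolic clearance was measured in human or mouse liver microsomes with NADPH, n = 2, in μL/min/mg.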

[3] = Clearance in mouse liver microsomes in presence of NADPH; type: ADME, microsome; conditions: read-out: CLH; procedure, shortened: as §1
[4] = Oral bioavailability in non-fasted mouse at 1 mg/kg administered as cassette dosing by LC/MS/MS analysis; type: ADME, organism-based; conditions: in vivo
Procedure, shortened: (§2)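 Non-fasted mice received compounds as cassettes, intravenously at 0.1 mg/kg (10 compounds per cassette) or orally at 1 mg/kg (5 compounds per cassette). Blood was collected and centrifuged to plasma. Plasma was deproteinized with acetonitrile and centrifuged before analysis. Parameters are means of n = 3.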

[5] = Inhibition of SPT in human HCC4006 cells assessed as reduction in ceramide content after 24 hrs in presence of C16-ceramide-d31/C14-phosphatidylcholine-d72 by LC/MS analysis; conditions: HCC4006, 24 h
[6] = Growth inhibition of human PL21 cells after 5 days by cell-titer-glo luminescent cell viability assay; type: functional; conditions: for IC50: Homo sapiens, PL-21, 120 h
[7] = Thermodynamic solubility in Japanese pharmacopoeia disintegration test solution 2 at 6.8; type: physicochemical; conditions: Japanese pharmacopoeia disintegration test solution 2, pH 6.8; read-out: Therm_solubility
Procedure, shortened: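 Thermodynamic solubility was measured in Japanese Pharmacopoeia disintegration test solution 2 at pH 6.8.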

[8] = Volume of distribution at steady state in non-fasted mouse at 0.1 mg/kg, iv administered as cassette dosing by LC/MS/MS analysis; type: ADME, organism-based; conditions: in vivo, read-out: Vdss; procedure, shortened: as §2
[9] = Total clearance in non-fasted mouse at 0.1 mg/kg, iv administered as cassette dosing by LC/MS/MS analysis; type: ADME, organism-based; conditions: in vivo; procedure, shortened: as §2
[10] = Cmax in non-fasted mouse at 1 mg/kg, po administered as cassette dosing by LC/MS/MS analysis; type: ADME, organism-based; set-up: dose 1 mg/kg, route oral; conditions: in vivo; procedure, shortened: as §2
[11] = Tmax in non-fasted mouse at 1 mg/kg, po administered as cassette dosing by LC/MS/MS analysis; type: ADME, organism-based; conditions: in vivo; procedure, shortened: as §2
[12] = AUC in non-fasted mouse at 1 mg/kg, po administered as cassette dosing by LC/MS/MS analysis; type: ADME, organism-based; conditions: in vivo; procedure, shortened: as §2
[13] = MRT in non-fasted mouse at 1 mg/kg, po administered as cassette dosing by LC/MS/MS analysis; type: ADME, organism-based; conditions: in vivo; procedure, shortened: as §2
[14] = tested on: Mus musculus; assay: In vivo inhibition of SPT in tumors of human HCC1806 cells xenografted in mouse assessed as reduction in 3-KDS levels at 10 mg/kg, po measured after 8 hrs post dose by LC/MS analysis relative to control; type: functional
Procedure, shortened: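 HCC1806 breast cancer xenograft mice were dosed orally at 10 mg/kg. Tumor 3-KDS was quantified by LC/MS 8 h after dosing and compared with vehicle. Data are mean ± SD, n = 5, analysed by Dunnett's test.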

[15] = Antitumor activity against human PL21 cells xenografted in mouse at 10 mg/kg, po administered every other day for 2 weeks relative to control; type: functional
Procedure, shortened: (§3)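 PL-21 xenograft mice, n = 6 per group. Compound was suspended in 0.5% aqueous methylcellulose and given orally every other day for two weeks at 10 or 30 mg/kg. Tumor volume and body weight were followed. T/C is the median tumor weight of the treated group divided by that of the control group.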

[16] = Antitumor activity against human PL21 cells xenografted in mouse at 30 mg/kg, po administered every other day for 2 weeks relative to control; type: functional; procedure, shortened: as §3
[17] = tested on: Mus musculus; assay: Toxicity in mouse xenografted with human PL21 cells assessed as body weight loss at 10 to 30 mg/kg, po administered every other day for 2 weeks; type: organism-based; conditions: in vivo, 336 h; procedure, shortened: as §3
[18] = Permeability of the compound from apical to basolateral side at pH 7.8 by PAMPA
[19] = biological target: T1, Serine palmitoyltransferase 2 (Homo sapiens, UniProt O15270); assay: Inhibition of human SPT2 transfected in Freestyle293 cells using L-serine and palmitoyl-CoA as substrate preincubated for 60 mins followed by substrate addition measured after 15 mins by mass spectrometric analysis; type: cell-based
T1 sequence (O15270 whole entry): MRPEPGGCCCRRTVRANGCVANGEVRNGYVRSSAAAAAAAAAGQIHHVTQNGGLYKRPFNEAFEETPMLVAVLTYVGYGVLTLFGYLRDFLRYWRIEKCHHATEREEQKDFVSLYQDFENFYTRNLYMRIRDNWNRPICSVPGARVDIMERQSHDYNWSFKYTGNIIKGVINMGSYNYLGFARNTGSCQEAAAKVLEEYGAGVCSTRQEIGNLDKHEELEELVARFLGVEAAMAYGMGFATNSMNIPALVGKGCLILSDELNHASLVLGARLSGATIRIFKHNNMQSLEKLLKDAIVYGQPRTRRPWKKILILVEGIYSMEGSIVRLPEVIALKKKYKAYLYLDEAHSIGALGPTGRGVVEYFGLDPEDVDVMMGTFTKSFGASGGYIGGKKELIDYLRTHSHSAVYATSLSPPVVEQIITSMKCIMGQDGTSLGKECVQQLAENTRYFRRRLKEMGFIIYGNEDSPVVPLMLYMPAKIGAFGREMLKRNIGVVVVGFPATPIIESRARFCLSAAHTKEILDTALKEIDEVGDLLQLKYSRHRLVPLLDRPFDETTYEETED

microsomal CLint [2]: 132 µL/min/mg | microsomal CLint [3]: 216 µL/min/mg
SMILES: COc1ccc(C(=O)N2CCC(NC(=O)c3ccccc3Cl)c3ccc(Cl)cc32)cc1OC (stereo not given)
IP [1]: 500 nM

microsomal CLint [2]: 6 µL/min/mg | microsomal CLint [3]: 5 µL/min/mg | bioavailability [4]: 53% | IC50 [5]: 2.4 nM | solubility thermodynamic [7]: 24 µg/mL (≈ 45 µM) | Vd [8]: 1.13 L/kg | clearance [9]: 15.9 mL/min/kg | Cmax [10]: 309 ng/mL | Tmax [11]: 0.5 h | AUC [12]: 572 ng·h/mL | MRT [13]: 1.4 h | Papp [18]: 16.7 ×10⁻⁶ cm/s
SMILES: COc1cc(C(=O)N2CC[C@H](NC(=O)c3ccccc3OC(F)(F)F)c3c2cnn3C(C)C)cnc1OC
IP [1]: 3.9 nM | Imax [6]: >90% | IC50 [6]: 4.1 nM | inhibition in vivo at 10 mg/kg [14]: 40% | T/C [15]: 52% | T/C [16]: 38% | Activity [17]: Non-Toxic

SMILES: COc1ccc(C(=O)N2CCC(Nc3ccc(Cl)cc3)c3ccc(Cl)cc32)cc1OC (stereo not given)
IP [1]: 12000 nM

SMILES: COc1ccc(C(=O)N2CC[C@H](NC(=O)c3ccccc3Cl)[C@@H](c3ccccc3)C2)cc1OC
IP [1]: >30000 nM

microsomal CLint [2]: 21 µL/min/mg | microsomal CLint [3]: 245 µL/min/mg | bioavailability [4]: < 1%
SMILES: COc1ccc(C(=O)N2CC[C@@H](NC(=O)c3ccccc3Cl)[C@@H](c3ccccc3)C2)cc1OC
IP [1]: 14 nM

microsomal CLint [2]: < 1 µL/min/mg | microsomal CLint [3]: 60 µL/min/mg | bioavailability [4]: 56% | IC50 [5]: 2.3 nM | solubility thermodynamic [7]: 8 µg/mL (≈ 14.7 µM) | Vd [8]: 0.75 L/kg | clearance [9]: 8.45 mL/min/kg | Cmax [10]: 282 ng/mL | Tmax [11]: 1.2 h | AUC [12]: 1110 ng·h/mL | MRT [13]: 2.7 h | Papp [18]: 20.3 ×10⁻⁶ cm/s
SMILES: Cn1nc(C(F)(F)F)cc1C(=O)N[C@@H]1CCN(C(=O)c2cc(Cl)c3nccnc3c2)C[C@@H]1c1ccccc1
IP [1]: 11 nM | Imax [6]: >90% | IC50 [6]: 11 nM | inhibition in vivo at 10 mg/kg [14]: 40%

SMILES: COc1ccc(C(=O)N2CC[C@H](NC(=O)c3ccccc3Cl)[C@H](c3ccccc3)C2)cc1OC
IP [1]: 3800 nM

SMILES: COc1ccc(C(=O)N2CC[C@@H](NC(=O)c3ccccc3Cl)[C@H](c3ccccc3)C2)cc1OC
IP [1]: 570 nM

SMILES: COc1cc(C(=O)N2CC[C@@H](NC(=O)c3ccccc3OC(F)(F)F)c3c2cnn3C(C)C)cnc1OC
IP [1]: >30000 nM

SMILES: COc1ccc(C(=O)N2CCC(NC(=O)c3ccccc3Cl)C(c3ccccc3)C2)cc1OC (mixture of isomers)
IP [1]: 41 nM

microsomal CLint [2]: 15 µL/min/mg | bioavailability [4]: 25%
SMILES: COc1cc(C(=O)N2CCC(NC(=O)c3ccccc3OC(F)(F)F)c3c2cnn3C(C)C)cnc1OC (racemic)
IP [1]: 23 nM

microsomal CLint [2]: 6 µL/min/mg | microsomal CLint [3]: 6 µL/min/mg | bioavailability [4]: 28%
SMILES: COc1ccc(C(=O)N2CCC(NC(=O)c3ccccc3Cl)c3c2cnn3C)cc1OC (racemic)
IP [1]: 250 nM

SMILES: CCCCCCC(=O)CCCCCC/C=C/C[C@@H](O)[C@H](O)[C@@](N)(CO)C(=O)O [MYRIOCIN]
IC50 [19]: 0.13 nM | IP [1]: 2.1 nM | IC50 [5]: 1.5 nM | Imax [6]: >90% | IC50 [6]: 7.8 nM
